Screening data as filed in PubChem.
In the library only some 4.9% were active in any assay of this set; here they are far more common.
STAT3 act: increases IL-6 driven STAT3 reporter signal | actives 0.91% (n = 190,000) | activation (% of control), % at 5.6 µM | AID 871 | U3A cells, IL-6 STAT3-luciferase reporter, luminescence; 100% = signal with IL-6 EC80 alone;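 active = activation above the screen-wide mean of compound activation plus 3 SD, cut at about 130% in these data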;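 also: 0% = background luminescence of wells with medium and substrate only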
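Material: STAT1-lacking human U3A cells, STAT3 luciferase reporter | Benchmarks: IL-6-only wells as 100% reference | Probe or stimulus: IL-6 (33 ng/mL) | Timing: Compound 1 h, then IL-6 6 h at 37 °C | Detection: Luminescence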
APP 5'UTR act: APP 5'UTR luciferase reporter activation | activation, % at 2 µM | AID 1276 | actives 1% (n = 190,000) | SH-SY5Y APP 5'UTR luciferase reporter, luminescence; zero percent = DMSO vehicle wells;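 active = activation above a set limit, based on mean plus 3 SD of controls, cut at about 140% in these data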
STAT3 inh: inhibitors of IL-6 induced STAT3 signaling; U3A cells, IL-6 STAT3-luciferase reporter, luminescence; host cell line lacks STAT1; inhibition, % at 5.5 µM; actives 0.89% (n = 190,000); AID 862;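 active = inhibition above the mean inhibition across all screened compounds plus 3 SD, cut at about 44% in these data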;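 also: 0% = DMSO only wells and 100% = 100 µM nifuroxazide control wells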
STAT1 blocker: STAT1 signaling inhibition | NIH 3T3 STAT1-luciferase reporter, IFN-gamma, luminescence | inhibition, % at 5.5 µM | actives 0.35% (n = 200,000);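 active = inhibition above a set limit, the mean inhibition across all tested compounds plus 3 SD, cut at about 34% in these data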;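 also: 0% = IFN-gamma with DMSO and 100% = IFN-gamma with 300 µM nifuroxazide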
NF-kB expr up: compounds increasing NF-kB expression in human neuronal cells; NF-kB reporter expression; active compounds read high; fold change at 12.5 µM; actives 1.6% (n = 190,000); AID 1239; in the data active = fold change above about 3.3
STAT1 act: increases IFN-gamma driven STAT1 reporter signal; NIH 3T3 STAT1-luciferase reporter, luminescence; 100% = IFN-gamma alone, no compound; actives 2.6% (n = 200,000); activation (% of control), % at 5.5 µM;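 active = activation above the screen-wide mean activation plus 3 SD, cut at about 130% in these data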;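 also: raw ratio to IFN-gamma control signal so 100% means no change and 0% no light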
Numbers without * were called inactive; x = no result shown.

SMILES	STAT3 act	APP 5'UTR act	STAT3 inh	STAT1 blocker	NF-kB expr up	STAT1 act
Clc1ccccc1Cc1noc(CN2CCCCC2c2ccccn2)n1 (stereo not drawn)	103	4	3	2	1.3	98
O=c1c2ccccc2cnn1-c1ccc2ccccc2c1	83	168*	20	-34	3.4*	131*
Cc1ccc(Nc2nnc(SCc3cc(=O)n4ccsc4n3)s2)c(C)c1	108	-4	-5	7	0.88	94
CO/N=C/c1ccc(OC)c(Oc2nc(OC)cc(OC)n2)c1	103	-66	-1	4	1.1	96
Oc1ccc(Br)cc1/C=N/N1CCN(Cc2ccccc2)CC1	102	-4	-3	-6	2.9	105
CC12C(=O)N(Cc3ccco3)C(=O)C1C1c3ccccc3C2c2ccccc21 (stereo not drawn)	102	x	-3	4	0.79	94
O=C(c1ccccc1)c1ccccc1C(=O)N1CCCC1	96	4	8	4	6.4*	91
Cc1ccc(NCc2ccc(O)c3ncccc23)cc1C	135*	15	-39	-5	0.99	103
O=C(Nc1cc(Cl)cc(Cl)c1)c1ccc(Cn2c(=O)[nH]c3ccsc3c2=O)cc1	95	-13	6	-10	0.87	109
O=C(O)c1ccc(/C=C/c2ccc3cccc(O)c3n2)cc1	92	89	12	3	3.2	96
O=C(CSc1nnc2c(n1)[nH]c1ccccc12)Nc1ccc(S(=O)(=O)Nc2ncccn2)cc1	97	7	5	6	0.99	93
C=CCNc1nc(N2CCCCC2)c(C#N)c2c1CN(Cc1ccccc1)CC2	100	3	5	-6	4.7*	106
O=C(NCc1ccccn1)NC1CCCCC1	105	-3	-2	-2	1.2	102
CCN(CC(=O)N1CCc2ccccc2C1)S(=O)(=O)c1ccc2ccccc2c1	96	-17	11	7	1	94
O=C(Oc1oc(-c2ccco2)nc1C=Nc1ccccc1)c1ccoc1	100	-16	6	-4	2.3	104
O=C(Nc1ccc(-c2cn3ccsc3n2)cc1)C1CCCC1	74	127	34	-25	4*	123
N/C(=N\OC(=O)c1ccco1)c1ccccc1	89	142*	16	-50	2.2	143*
Cc1ccc2nsnc2c1NC(=O)c1ccc(-c2cc(Cl)ccc2Cl)o1	108	12	1	-32	1.1	129*
O=C(c1ccc(N2CCOCC2)cc1)c1cccs1	67	132	39	-44	5.1*	141*
Cc1cccc(/C=C/c2nc3ccccc3c(=O)n2Cc2ccccc2)c1	96	-5	8	1	0.86	99
O=C(N/N=C/c1c[nH]c2ccccc12)c1ccn(Cc2ccc(Cl)cc2Cl)n1	135*	8	-33	6	1.1	95
CC(C)CC(NC(N)=O)C(=O)NCCc1ccc(Cl)cc1 (stereo not drawn)	106	-2	-6	1	1	98
N#Cc1sc2nc(-c3ccccc3)cc(-c3ccco3)c2c1N	91	-17	13	-8	1.2	107
C[C@@H]1C=C(C(=O)NCc2ccccc2)O[C@H](OCc2ccc(CO)cc2)C1	x	0	x	7	1.1	94
Cc1cc(C)c(C(=O)CSc2nnc(N)s2)c(C)c1	93	-19	11	2	1.1	98
SMILES	STAT3 act	APP 5'UTR act	STAT3 inh	STAT1 blocker	NF-kB expr up	STAT1 act
O=C(CSc1ncc(-c2ccc(F)cc2)n1Cc1ccco1)Nc1ccc2c(c1)OCO2	97	62	6	-41	1.6	138*
O=C(O)c1ccccc1CSc1ccccn1	100	2	5	0	1.3	101
O=C1c2cccc3c(N4CCCCC4)ccc(c23)C(=O)N1CCO	95	59	12	-35	1.6	131*
Cc1[nH]c2ccccc2c1CC(=O)O	133*	8	-34	1	0.88	99
O/N=C/c1cccnc1Sc1ccccc1	103	2	4	-2	1.1	102
CC(=O)Nc1ccc2nc(NC(=O)COc3ccccc3Cl)sc2c1	90	32	17	-30	0.96	130*
Cc1cc(N)n2nc(-c3ccccc3)cc2n1	78	118	28	-52	5.4*	146*
O=C(Cc1ccccc1)Nc1cc([N+](=O)[O-])ccc1N1CCOCC1	102	-13	2	4	0.86	94
CCOC(=O)CCSc1nc(-c2ccc3c(c2)OCO3)cc(C(F)(F)F)c1C#N	98	-9	3	-8	1.1	107
Cc1ccc(NC(=O)ON=C2CCCC2)cc1	104	38	-4	-33	1.1	130*
CC1(C)Oc2ccc(NC(=O)c3ccco3)cc2O1	86	116	20	-31	3	129*
Cc1csc(Nc2ccc(Cl)cc2)n1	96	47	10	-46	2.3	138*
O=C(CSc1nc2ccccc2s1)Nc1ccc(N2CCOCC2)c(Cl)c1	113	-8	-17	-9	0.87	108
Cc1ccc(-n2nnnc2-c2nc3ccccc3s2)cc1	102	-1	-5	-5	1	104
Cc1cc(N2CCOCC2)nc(NCc2ccccc2)n1	83	-5	26	19	0.78	83
COc1ccc(CSc2nc3ccccc3[nH]2)cc1	74	150*	37	-9	5.7*	108
Cc1nc(Nc2nc(=O)c3ccccc3n2C)nc2c(C)cccc12	142*	16	-40	1	x	99
CC(Cc1c[nH]c2ccccc12)C(=O)O (stereo not drawn)	112	-4	-14	4	1.4	95
COc1ccc2nc(SCC(=O)c3ccco3)[nH]c2c1	98	93	7	-33	2.9	130*
O=C(COC(=O)CNC(=O)c1cccc([N+](=O)[O-])c1)NCc1ccco1	100	-13	2	-3	1.1	102
CCCOC(=O)c1ccc(NC(=O)c2ccoc2C)cc1	103	115	-4	-44	3.5*	141*
Cc1ccc(C(=O)c2sc3nc4c(cc3c2N)CCC4)cc1	89	192*	13	0	1.2	100
O=C(Nc1ccc(-c2nc3cccnc3s2)cc1)c1ccc(Br)o1	90	33	17	-35	2.3	131*
Cn1c(=NC(=O)c2cccc([N+](=O)[O-])c2)sc2ccccc21	136*	104	-41	-76	4.2*	170*
C(=N\Nc1ncnc2ccccc12)/c1ccccc1	82	63	28	-33	6*	132*
Cc1occc1C(=O)N/N=C/c1ccc(Br)s1	96	66	10	-46	2.6	139*
Cc1cnc([N+](=O)[O-])n1CCOC(=O)NC(=O)c1ccccc1Cl	106	-8	-1	-8	1.2	105
Cc1cccc(CSc2ccc(-c3ccco3)nn2)c1	95	49	4	-37	1.6	133*
